Results on 2 compounds are retold here after ChEMBL document CHEMBL4699542, “Design and synthesis of novel methoxypyridine-derived gamma-secretase modulators” (Bioorg Med Chem, 2020).

Data set [1] can be described thus: Metabolic stability in rat liver microsomes assessed as parent compound remaining at 1 uM incubated for 30 mins. The format is ADME, Microsome. To be noted: 0.5 h. The method, boiled down: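 Test compound at 1 μM incubated 30 min with human, rat or mouse liver microsomes (1 mg/mL); parent remaining expressed as %.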
For orientation: Liver microsomes are vesicles of endoplasmic reticulum, rich in cytochrome P450 enzymes.

Data set [2] can be described thus: Cmax in CD-1 mouse at 5 mg/kg, po administered as single dose measured up to 24 hrs. Format: ADME, organism-based. More on the design: route oral, dose 5 mg/kg, time <=24. The note with it: in vivo. The gist of the method:
(§1)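 Male CD-1 mice, 6–8 weeks old, single dose by tail vein (1 mg/kg, 3% NMP/45% PEG300/12% ethanol/40% water) or oral gavage (5 mg/kg, 5% NMP/95% PEG300). Retro-orbital plasma sampled 0.083 (iv only) to 24 h, n=3/timepoint, and analysed by HPLC/MS/MS. Non-compartmental analysis. Half-life taken from the terminal phase using ≥3 non-zero points after Tmax.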

Data set [3] in a line: Kinetic aqueous solubility of the compound in pH 7.4 PBS buffer by UV/Visible absorbance analysis. The note with it: read-out: Kinetic_solubility. The format is physicochemical. The method, boiled down: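 Kinetic solubility determined in PBS at pH 7.4 by UV/Vis absorbance, reported in μM.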
Data set [4] can be described thus: In vivo modulation of gamma secretase in transgenic J20 mouse overexpressing human APP assessed as reduction in plasma amyloid beta42 level at 50 mg/kg, po administered via gavage for 3 consecutive days and measured after 4 hrs post last dose on day 3 by meso scale discovery relative to control. The format is functional. The note with it: time 3 day. Further details: scale not given: the % may be the effect or the level left. The gist of the method: (§2)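 Female J20 mice, 5–6 months old (n=5/dose), dosed orally at 25, 50 or 100 mg/kg or with vehicle (5% NMP/95% PEG300) for 3 consecutive days. Plasma was taken 4 h after the final dose. Aβ38/40/42 measured by Meso Scale multiplex immunoassay, with % reduction relative to vehicle. Mean ± SEM, ANOVA.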

The nature of data set [5]: In vivo modulation of gamma secretase in transgenic J20 mouse overexpressing human APP assessed as reduction in plasma amyloid beta38 level at 50 mg/kg, po administered via gavage for 3 consecutive days and measured after 4 hrs post last dose on day 3 by meso scale discovery relative to control. Format: functional. Further details: scale not given: the % may be the effect or the level left. To be noted: time 3 day. The method, boiled down: as §2

The nature of data set [6]: Drug level in brain of transgenic J20 mouse overexpressing human APP at 50 mg/kg, po administered via gavage for 3 consecutive days and measured after 4 hrs post last dose on day 3 by HPLC-MS/MS analysis. The format is ADME, organism-based. The note with it: time 3 day, read-out: Ct. The method, boiled down: (§3)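 Female J20 mice, 5–6 months old, given 25, 50 or 100 mg/kg orally (5% NMP/95% PEG300) daily for 3 days, n=5/dose. Plasma and brain taken 4 h after the final dose and analysed by LC-MS/MS. LLOQ was 1 ng/mL in plasma and 5 ng/g in brain.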

Another data set deals with Cytochrome P450 2C9 (Homo sapiens, UniProt P11712). In words: Inhibition of recombinant CYP2C9 (unknown origin) by fluorescence-based assay. The format is ADME. The gist of the method:
(§4)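 Recombinant CYP isoforms (five tested) screened for inhibition in fluorescence-based assays; IC50 in μM.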

A short description of data set [7]: Ratio of drug level in brain to plasma of transgenic J20 mouse overexpressing human APP at 25 mg/kg, po administered via gavage for 3 consecutive days and measured after 4 hrs post last dose on day 3 by HPLC-MS/MS analysis. To be noted: 72 h, time 3 day. The format is ADME, organism-based. The method, boiled down: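 Female J20 mice, 5–6 months old (n=5/dose), dosed by oral gavage once daily for 3 days in 5% NMP/95% PEG300 vehicle. Sacrificed 4 h after the day-3 dose. Plasma and brain drug levels measured by LC-MS/MS (LLOQ 1 ng/mL plasma, 5 ng/g brain). Ratio = brain level/plasma level.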

The nature of data set [8]: In vivo modulation of gamma secretase in transgenic J20 mouse overexpressing human APP assessed as reduction in plasma amyloid beta40 level at 25 mg/kg, po administered via gavage for 3 consecutive days and measured after 4 hrs post last dose on day 3 by meso scale discovery relative to control. Format: functional. To be noted: time 3 day. More on the design: scale not given: the % may be the effect or the level left. The gist of the method: as §2

Data set [9] is described as follows: In vivo modulation of gamma secretase in transgenic J20 mouse overexpressing human APP assessed as reduction in plasma amyloid beta38 level at 100 mg/kg, po administered via gavage for 3 consecutive days and measured after 4 hrs post last dose on day 3 by meso scale discovery relative to control. Further details: scale not given: the % may be the effect or the level left. Format: functional. To be noted: time 3 day. The gist of the method: as §2

Data set [10] can be described thus: Half life in CD-1 mouse at 5 mg/kg, po administered as single dose measured up to 24 hrs. The format is ADME, organism-based. To be noted: in vivo. The gist of the method:
as §1

Data set [11] in a line: Drug level in plasma of transgenic J20 mouse overexpressing human APP at 25 mg/kg, po administered via gavage for 3 consecutive days and measured after 4 hrs post last dose on day 3 by HPLC-MS/MS analysis. Format: ADME, organism-based. To be noted: time 3 day. The method, boiled down:
as §3

The nature of data set [12]: In vivo modulation of gamma secretase in transgenic J20 mouse overexpressing human APP assessed as reduction in plasma amyloid beta40 level at 100 mg/kg, po administered via gavage for 3 consecutive days and measured after 4 hrs post last dose on day 3 by meso scale discovery relative to control. Format: functional. More on the design: scale not given: the % may be the effect or the level left. To be noted: time 3 day. The gist of the method:
as §2

Data set [13] can be described thus: AUC infinity in CD-1 mouse at 5 mg/kg, po administered as single dose measured up to 24 hrs. The format is ADME, organism-based. More on the design: route oral, dose 5 mg/kg, time <=24. To be noted: in vivo. The gist of the method: as §1
For another data set, the target named is Gamma-secretase. Description: Modulation of gamma secretase in human SH-SY5Y cells overexpressing wild type APP751 assessed as effect on amyloid beta38 level by meso scale discovery. Format: cell-based.
Data set [14] in a line: Drug level in plasma of transgenic J20 mouse overexpressing human APP at 50 mg/kg, po administered via gavage for 3 consecutive days and measured after 4 hrs post last dose on day 3 by HPLC-MS/MS analysis. Format: ADME, organism-based. The note with it: time 3 day. The gist of the method: as §3
Data set [15] has as its target Gamma-secretase (Homo sapiens) (UniProt Q96BI3+Q9NZ42+Q8WW43+P49768+Q92542+P49810). In words: Modulation of gamma secretase in human SH-SY5Y cells overexpressing wild type APP751 assessed as effect on total amyloid beta level by meso scale discovery. Format: cell-based. The method, boiled down: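 SHSY5Y cells stably overexpressing wild-type human APP751 treated with the compound over a concentration range. Aβ38, Aβ40, Aβ42 and total Aβ in the medium measured by MSD triplex immunoassay (4G8 detection, 2 h at room temperature). Concentrations back-fitted from standard curves.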

A short description of data set [16]: Drug level in brain of transgenic J20 mouse overexpressing human APP at 100 mg/kg, po administered via gavage for 3 consecutive days and measured after 4 hrs post last dose on day 3 by HPLC-MS/MS analysis. Format: ADME, organism-based. To be noted: time 3 day, read-out: Ct. The gist of the method:
as §3

A further data set deals with Cytochrome P450 2C19 (Homo sapiens, UniProt P33261). In words: Inhibition of recombinant CYP2C19 (unknown origin) by fluorescence-based assay. Format: ADME. The gist of the method:
as §4

Data set [17] in a line: In vivo modulation of gamma secretase in transgenic J20 mouse overexpressing human APP assessed as reduction in plasma amyloid beta40 level at 50 mg/kg, po administered via gavage for 3 consecutive days and measured after 4 hrs post last dose on day 3 by meso scale discovery relative to control. Format: functional. More on the design: scale not given: the % may be the effect or the level left. To be noted: time 3 day. The gist of the method: as §2

Each structure is given as a SMILES string. pEC50, pIC50: −log10 of the molar value. Values after ≈ are worked out from the molar mass of the structure shown. Active and inactive are the calls of the source. The rule behind the calls is not given here.

Sequence of Cytochrome P450 2C9 (P11712 whole entry, canonical isoform): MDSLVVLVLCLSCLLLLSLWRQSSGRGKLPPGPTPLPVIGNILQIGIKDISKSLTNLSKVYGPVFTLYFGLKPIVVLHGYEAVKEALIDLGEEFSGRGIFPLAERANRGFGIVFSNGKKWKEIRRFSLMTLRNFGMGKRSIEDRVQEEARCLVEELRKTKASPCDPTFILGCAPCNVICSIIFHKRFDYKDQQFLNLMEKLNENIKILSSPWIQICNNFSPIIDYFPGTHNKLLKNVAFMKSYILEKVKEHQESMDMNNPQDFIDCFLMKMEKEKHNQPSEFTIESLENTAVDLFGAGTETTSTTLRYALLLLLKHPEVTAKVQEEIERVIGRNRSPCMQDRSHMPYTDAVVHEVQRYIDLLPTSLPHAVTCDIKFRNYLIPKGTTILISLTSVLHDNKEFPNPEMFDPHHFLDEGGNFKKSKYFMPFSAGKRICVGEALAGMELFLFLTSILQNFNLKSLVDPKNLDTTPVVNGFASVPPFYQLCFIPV
Sequence of Cytochrome P450 2C19 (P33261 whole entry): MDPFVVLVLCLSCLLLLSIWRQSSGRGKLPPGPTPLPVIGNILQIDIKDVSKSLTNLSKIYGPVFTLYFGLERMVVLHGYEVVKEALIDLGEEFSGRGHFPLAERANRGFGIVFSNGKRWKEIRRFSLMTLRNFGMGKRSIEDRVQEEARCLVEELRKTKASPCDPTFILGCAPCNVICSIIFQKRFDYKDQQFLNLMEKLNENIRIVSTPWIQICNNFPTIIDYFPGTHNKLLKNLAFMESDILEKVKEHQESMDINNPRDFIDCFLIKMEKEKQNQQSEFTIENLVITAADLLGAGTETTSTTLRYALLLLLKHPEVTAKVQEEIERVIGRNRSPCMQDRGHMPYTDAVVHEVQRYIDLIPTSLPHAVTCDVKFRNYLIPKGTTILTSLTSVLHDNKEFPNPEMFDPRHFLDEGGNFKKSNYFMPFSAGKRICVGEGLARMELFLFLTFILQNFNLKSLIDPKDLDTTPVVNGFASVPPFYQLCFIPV

As a reminder, the Cmax is the highest concentration seen after dosing. Usually pIC50 stands for −log10 of the IC50, conventionally taken in molar units. For orientation: AUC means concentration integrated over time. By pEC50 is commonly meant the negative decadic logarithm of the EC50, by convention in mol/L. Consider `CCn1nc2c(c1Nc1nc(-c3ccc(-n4cnc(C)c4)c(OC)n3)cs1)CCC2`, for which the Stabilty in data set [1] is recorded as 67%. For the same compound, the Cmax in data set [2] worked out at 377 ng/mL. The solubility kinetic in [3] was 7.8 µM (≈ 3.29 µg/mL). For the same compound, the Activity in [4] turned out to be 40%; in data set [5], 27%; in data set [8], 19%; in data set [9], 50%; in data set [12], 68%; in [17], 31%. Moreover, the concentration at 72 h in data set [6] was 83 ng/g; in [11], 86 ng/mL; in data set [14] it was 223 ng/mL; in data set [16], 337 ng/g. The pIC50 on Cytochrome P450 2C9 and at Cytochrome P450 2C19 was below 4.00 each time. In data set [7], the BPR worked out at 0.37. The same compound yielded a t1/2 in data set [10] of 5.3 h. The compound also yielded an AUC in data set [13] of 1257 ng·h/mL. Moreover, the pEC50 on Gamma-secretase is 6.69. Also, in data set [15], the outcome was inactive.

`COc1nc(-c2csc(Nc3c4c(nn3CCF)CCCC4)n2)ccc1-n1cnc(C)c1`: in data set [1], the Stabilty is 100%. The Cmax in data set [2] turned out to be 167 ng/mL. Besides, the solubility kinetic in [3] came to 15 µM (≈ 6.8 µg/mL). For the same compound, the Activity in data set [4] came out at 48%; in data set [5], 33%; in data set [8], 11%; in data set [9] it was 45%; in [12], 46%; in [17], 36%. Besides, the concentration at 72 h in [6] came out at 282 ng/g; in data set [11] it was 72 ng/mL; in data set [14], 639 ng/mL; in data set [16], 105 ng/g. Besides, the pIC50 was 5.17 on Cytochrome P450 2C9 and 5.34 at Cytochrome P450 2C19. The BPR in data set [7] came to 0.53. In addition, the t1/2 in data set [10] stood at 2.6 h. This compound also returned an exposure (AUC) in [13] of 669 ng·h/mL. Also, the pEC50 on Gamma-secretase is 6.73. The result in [15] was inactive.
